Data on 35 molecules can be found in ChEMBL document CHEMBL1142515, “Synthesis and evaluation of structurally constrained quinazolinone derivatives as potent and selective histamine H3 receptor inverse agonists” (J Med Chem, 2008).

For data set [1], the target named is T1, Histamine H3 receptor (Homo sapiens, UniProt Q9Y5N1). The data set can be described thus: Antagonist activity at human cloned histamine H3 receptor expressed in CHO-K1 cells assessed as inhibition of R-alpha-methylhistamine-induced [35S]GTPgammaS binding. The data set is classed as functional, cell-based.
T1 sequence (Q9Y5N1 whole entry): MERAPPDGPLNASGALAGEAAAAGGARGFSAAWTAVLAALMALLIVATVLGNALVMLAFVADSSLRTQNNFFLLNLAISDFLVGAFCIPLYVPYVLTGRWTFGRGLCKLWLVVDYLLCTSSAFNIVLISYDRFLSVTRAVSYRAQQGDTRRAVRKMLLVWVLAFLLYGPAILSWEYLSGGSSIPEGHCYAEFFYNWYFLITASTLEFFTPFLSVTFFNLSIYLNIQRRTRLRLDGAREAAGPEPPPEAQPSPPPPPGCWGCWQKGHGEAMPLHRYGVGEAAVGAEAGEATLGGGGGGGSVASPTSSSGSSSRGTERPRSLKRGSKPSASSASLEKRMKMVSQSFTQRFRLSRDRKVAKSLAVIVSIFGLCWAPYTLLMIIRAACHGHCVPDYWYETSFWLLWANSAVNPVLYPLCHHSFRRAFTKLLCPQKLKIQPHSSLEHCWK
In data set [2] the target is Voltage-gated inwardly rectifying potassium channel KCNH2 (Homo sapiens, UniProt Q12809). The data set can be described thus: Antagonist activity at human ERG in HEK293 cells assessed as inhibition of [35S]N-[(4R)-1'-[(2R)-6-cyano-1,2,3,4-tetrahydro-2-naphthalenyl]-3,4-dihydro-4-hydroxyspiro[2H-1-benzopyran-2,4'-piperidin]-6-yl]methanesulfonamide binding.
Sequence of Voltage-gated inwardly rectifying potassium channel KCNH2 (Q12809 whole entry): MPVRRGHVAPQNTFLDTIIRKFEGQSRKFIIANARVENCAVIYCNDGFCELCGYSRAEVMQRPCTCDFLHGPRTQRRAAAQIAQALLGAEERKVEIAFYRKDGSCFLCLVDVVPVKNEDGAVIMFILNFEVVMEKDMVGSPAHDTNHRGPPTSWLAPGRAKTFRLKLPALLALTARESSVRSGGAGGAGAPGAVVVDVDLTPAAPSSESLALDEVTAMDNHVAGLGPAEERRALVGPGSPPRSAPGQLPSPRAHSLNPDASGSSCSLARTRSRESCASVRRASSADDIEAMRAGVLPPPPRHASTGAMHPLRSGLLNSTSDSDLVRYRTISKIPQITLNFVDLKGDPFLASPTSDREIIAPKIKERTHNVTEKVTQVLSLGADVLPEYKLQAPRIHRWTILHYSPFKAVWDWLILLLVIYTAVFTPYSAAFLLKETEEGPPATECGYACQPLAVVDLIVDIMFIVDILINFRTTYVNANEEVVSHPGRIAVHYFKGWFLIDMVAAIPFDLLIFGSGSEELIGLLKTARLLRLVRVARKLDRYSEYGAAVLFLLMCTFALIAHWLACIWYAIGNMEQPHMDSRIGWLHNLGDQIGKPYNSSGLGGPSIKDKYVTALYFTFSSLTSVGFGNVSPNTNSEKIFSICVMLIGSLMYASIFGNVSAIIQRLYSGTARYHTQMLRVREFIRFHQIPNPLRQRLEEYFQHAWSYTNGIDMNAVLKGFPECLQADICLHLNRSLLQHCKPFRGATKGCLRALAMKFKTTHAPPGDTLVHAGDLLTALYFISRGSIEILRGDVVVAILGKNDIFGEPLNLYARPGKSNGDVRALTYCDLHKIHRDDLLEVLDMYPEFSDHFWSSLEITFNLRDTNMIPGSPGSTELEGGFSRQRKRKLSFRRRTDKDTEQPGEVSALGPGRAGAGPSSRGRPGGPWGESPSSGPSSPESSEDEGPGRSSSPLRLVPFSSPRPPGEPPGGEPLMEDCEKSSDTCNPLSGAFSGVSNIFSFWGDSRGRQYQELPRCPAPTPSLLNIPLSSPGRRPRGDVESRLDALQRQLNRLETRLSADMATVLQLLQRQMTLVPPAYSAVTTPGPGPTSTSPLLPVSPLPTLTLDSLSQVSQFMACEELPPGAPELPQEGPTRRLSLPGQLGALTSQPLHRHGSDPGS
Data set [3] has as its system LLC-PK1. The data set can be described thus: Ratio of permeability from apical to basolateral side over basolateral to apical side in pig LLC-PK1 cells expressing human MDR1. It counts as ADME, cell-based, Sus scrofa.
A short description of data set [4]: Cmax in Beagle dog at 0.3 mg/kg, iv and 1 mg/kg, po. It counts as ADME, organism-based, Canis lupus familiaris. Conditions: in vivo. A digest of the protocol:
(§1)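 Male SD rats, male Beagle dogs, male rhesus monkeys given single doses iv (PEG400/EtOH/H2O 50/10/40) or po by gavage (0.5% methylcellulose suspension). Rats 1 mg/kg iv and 3 mg/kg po; dogs and monkeys 0.3 mg/kg iv and 1 mg/kg po. Plasma sampled at multiple times up to 24 h, deproteinized with ethanol plus internal standard. Mean of n = 3 animals/dose.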

Data set [5] in a line: Cmax in rhesus monkey at 0.3 mg/kg, iv and 1 mg/kg, po. It counts as ADME, organism-based, Macaca mulatta. The following applies: in vivo. The gist of the method: as §1
Data set [6] can be described thus: Oral bioavailability in Sprague-Dawley rat at 3 mg/kg. The data set is classed as ADME, organism-based. Conditions: in vivo. A digest of the protocol:
as §1

Data set [7] is described as follows: AUC (0 to infinity) in Sprague-Dawley rat at 3 mg/kg, po. It counts as ADME, organism-based. On the set-up: time infinity, dose 3 mg/kg, route oral. The following applies: plasma. The gist of the method: as §1
Data set [8] in a line: Plasma clearance in Sprague-Dawley rat at 1 mg/kg, iv. Also noted: dose 1 mg/kg, route intravenous. The data set is classed as ADME, organism-based. The gist of the method: as §1
Data set [9] relates to Brain. The data set can be described thus: Drug level in Sprague-Dawley rat brain at 10 mg/kg, po after 2 hrs. The data set is classed as ADME, organism-based. Also noted: dose 10 mg/kg, route oral. The following applies: in vivo. The gist of the method: (§2)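 Male SD rats dosed orally at 10 mg/kg. Plasma, brain and CSF concentrations determined 2 h after dosing. Brain/plasma ratio taken from these levels. Mean of n = 3 animals.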

Data set [10] concerns the target Histamine H3 receptor (Mus musculus, UniProt P58406). The data set can be described thus: Displacement of [3H]N-alpha-methylhistamine from mouse recombinant histamine H3 receptor.
Data set [11] concerns Canis familiaris. Nature of the data set: Oral bioavailability in Beagle dog at 1 mg/kg. The following applies: in vivo. It counts as ADME, organism-based, Canis lupus familiaris. The gist of the method:
as §1

The nature of data set [12]: Ratio of drug level in cerebrospinal fluid to brain in Sprague-Dawley rat at 10 mg/kg, po after 2 hrs. The following applies: in vivo. Also noted: dose 10 mg/kg, route oral. The data set is classed as ADME, organism-based, CSF/Brain.
Data set [13] in a line: Plasma concentration in Sprague-Dawley rat at 10 mg/kg, po after 2 hrs. Also noted: dose 10 mg/kg, route oral. It counts as ADME, organism-based. A digest of the protocol:
as §2

Data set [14] deals with Canis familiaris. Nature of the data set: AUC (0 to infinity) in Beagle dog at 1 mg/kg, po. It counts as ADME, organism-based, Canis lupus familiaris, Plasma. On the set-up: time infinity, dose 1 mg/kg, route oral. Conditions: in vivo. The gist of the method:
as §1

In data set [15] the target is Histamine H3 receptor (Rattus norvegicus, UniProt Q9QYN8). The data set can be described thus: Displacement of [3H]N-alpha-methylhistamine from rat recombinant histamine H3 receptor expressed in HEK293 cells. The data set is classed as cell-based.
Sequence of Histamine H3 receptor (Rattus norvegicus, UniProt Q9QYN8) (Q9QYN8 whole entry): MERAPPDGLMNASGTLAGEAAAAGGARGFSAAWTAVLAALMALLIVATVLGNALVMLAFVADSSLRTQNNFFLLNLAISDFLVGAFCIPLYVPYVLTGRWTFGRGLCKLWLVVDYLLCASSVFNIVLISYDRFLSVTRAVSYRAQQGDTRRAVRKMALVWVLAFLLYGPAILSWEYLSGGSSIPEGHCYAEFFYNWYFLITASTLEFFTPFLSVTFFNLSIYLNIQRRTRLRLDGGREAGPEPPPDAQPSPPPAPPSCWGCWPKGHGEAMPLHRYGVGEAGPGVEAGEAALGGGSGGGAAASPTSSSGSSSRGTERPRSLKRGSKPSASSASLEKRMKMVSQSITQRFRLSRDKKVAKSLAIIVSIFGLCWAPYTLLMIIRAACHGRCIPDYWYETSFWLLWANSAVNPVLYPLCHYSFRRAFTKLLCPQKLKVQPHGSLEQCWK
Data set [16] relates to Rhesus monkey. Nature of the data set: AUC (0 to infinity) in rhesus monkey at 1 mg/kg, po. It counts as ADME, organism-based, Macaca mulatta, Plasma. On the set-up: time infinity, dose 1 mg/kg, route oral. Conditions: in vivo. The gist of the method:
as §1

A short description of data set [17]: Cmax in Sprague-Dawley rat at 1 mg/kg, iv and 3 mg/kg, po. The data set is classed as ADME, organism-based. Conditions: in vivo. The gist of the method: as §1
Data set [18] is described as follows: Ratio of drug level in brain to plasma in Sprague-Dawley rat at 10 mg/kg, po after 2 hrs. It counts as ADME, organism-based. On the set-up: dose 10 mg/kg, route oral. The following applies: read-out: BPR. A digest of the protocol:
as §2

The subject of data set [19] is Rhesus monkey. The data set can be described thus: Oral bioavailability in rhesus monkey at 1 mg/kg. It counts as ADME, organism-based, Macaca mulatta. Conditions: in vivo. The gist of the method: as §1
The nature of data set [20]: Drug level in Sprague-Dawley rat cerebrospinal fluid at 10 mg/kg, po after 2 hrs. The data set is classed as ADME, organism-based. On the set-up: dose 10 mg/kg, route oral. The following applies: read-out: Drug uptake. A digest of the protocol: as §2
Data set [21] has as its target T1, Histamine H3 receptor. Nature of the data set: Displacement of [3H]N-alpha-methylhistamine from human recombinant histamine H3 receptor expressed in CHO-K1 cells. It counts as cell-based.
Data set [22] concerns LLC-PK1. Nature of the data set: Ratio of permeability from apical to basolateral side over basolateral to apical side in pig LLC-PK1 cells expressing mouse MDR1a. The data set is classed as ADME, cell-based, Sus scrofa.

Bounds are passed on as bounds.

Sequence of Histamine H3 receptor (Mus musculus, UniProt P58406) (P58406 whole entry): as the sequence (Q9QYN8 whole entry) above, with T15A, A286T, A290G, R387H, I389V counted along it

In the case of `Cc1nc2cc(F)c(F)cc2c(=O)n1-c1ccc(OC2CCN(C3CCC3)CC2)cc1`, the IC50 was 0.91 nM in data set [1] and over 10000 nM in data set [2].
In the case of `Cc1nc2ccccc2c(=O)n1-c1ccc(OC2CCN(C3CCCCC3)CC2)cc1`, the IC50 in data set [1] came out at 43 nM.
For the molecule `COc1ccc2nc(C)n(-c3ccc(OC4CCN(C5CCC5)CC4)cc3)c(=O)c2c1`, the IC50 was 1.5 nM in [1] and over 10000 nM in [2].
Turning to `Cc1nc2ccccc2c(=O)n1-c1ccc(OC2CCCN(C3CCCC3)CC2)cc1` (centres undefined), the IC50 in [1] stood at 7 nM.
In the case of `Cc1nc2ccc(F)cc2c(=O)n1-c1ccc(OC2CCN(C3CCC3)CC2)cc1`, the IC50 is 1.2 nM in [1] and over 10000 nM in [2].
On the same counts, the results for `Cc1nc2ccccc2c(=O)n1-c1ccc(OC2CCC(N3CCCC3)C2)cc1` (stereo in doubt; 3b) are 8.6 nM and 10000 nM.
For the molecule `Cc1nc2cc(Cl)ccc2c(=O)n1-c1ccc(OC2CCN(C3CCC3)CC2)cc1`, the results for the IC50 in [1] and in [2] were 3 nM and 3900 nM, respectively.
On the same counts, the results for `Cc1nc2cccnc2c(=O)n1-c1ccc(OC2CCN(C3CCC3)CC2)cc1` are 14 nM and over 10000 nM.
On the same counts, the results for `Cc1nc2ccccc2c(=O)n1-c1ccc(OC2CCCN(C3CCC3)CC2)cc1` (centres undefined) are 10 nM and 7300 nM.
For the molecule `Cc1nc2ccccc2c(=O)n1-c1ccc(OC2CCN(C)CC2)cc1`, in data set [1], the IC50 stood at 740 nM.
In the case of `Cc1nc2cnccc2c(=O)n1-c1ccc(OC2CCN(C3CCC3)CC2)cc1`, the IC50 in [1] is 1.8 nM; in data set [2] it was over 10000 nM.
With `Cc1nc2ccccc2c(=O)n1-c1ccc(O[C@H]2CC[C@H](N3CCCC3)CC2)cc1`, the IC50 in data set [1] worked out at 813 nM.
For the molecule `Cc1nc2ccccc2c(=O)n1-c1ccc(OC2CCNCC2)cc1`, in [1], the IC50 is over 1000 nM.
Turning to `Cc1cccc2nc(C)n(-c3ccc(OC4CCN(C5CCC5)CC4)cc3)c(=O)c12`, the figures for the Ratio in [3], in data set [12] and in data set [22] were 0.9, 0.03 and 1, respectively. Besides, the IC50 in [1] is 0.27 nM; in data set [2] it was over 10000 nM. The Cmax in data set [4] came out at 1100 nM; in [5], 20 nM; in [17] it was 560 nM. For the same molecule, the bioavailability in data set [6] worked out at 40%. This molecule returned an AUC(0-inf) in [7] of 2.33 µM·h. In [8], this molecule returned a clearance of 25 mL/min/kg. In [9], the Drug uptake came to 3.2 nmol/g. The Ki in [10] turned out to be 3.9 nM; in data set [15], 1.8 nM; in data set [21] it was 1.7 nM. Further, the F was found to be 76% in data set [11] and 1% in [19]. Moreover, the figures for the concentration at 2 h in [13] and in data set [20] were 1400 nM and 100 nM, respectively. In addition, the AUC in data set [14] amounted to 5.6 µM·h; in data set [16], 0.08 µM·h. The Kp at 2 h in [18] amounted to 2.3.
On to `Cc1nc2ccccc2c(=O)n1-c1ccc(OC2CCN(C3CCCC3)C2)cc1` (centres undefined), for which the IC50 in data set [1] came out at 37 nM.
For `Cc1nc2ccccc2c(=O)n1-c1ccc(OC2CCN(C3CCC3)CC2)cc1`, the IC50 in data set [1] is 1.5 nM; in data set [2] it was over 10000 nM.
For the molecule `CCN1CCC(Oc2ccc(-n3c(C)nc4ccccc4c3=O)cc2)CC1`, the IC50 in data set [1] stood at 49 nM.
Still for that read-out and setting: then `Cc1nc2c(Cl)cccc2c(=O)n1-c1ccc(OC2CCN(C3CCC3)CC2)cc1`, with 1.7 nM.
As for `Cc1nc2ccccc2c(=O)n1-c1ccc(OC2CCC(N3CCCC3)C2)cc1` (stereo in doubt; 3a), the IC50 is 3.4 nM in [1] and over 10000 nM in data set [2].
With `Cc1nc2cc(F)ccc2c(=O)n1-c1ccc(OC2CCN(C3CCC3)CC2)cc1`, the IC50 in data set [1] was found to be 1.3 nM.
Consider `Cc1nc2ncccc2c(=O)n1-c1ccc(OC2CCN(C3CCC3)CC2)cc1`, for which the IC50 is 1.6 nM in data set [1] and over 10000 nM in data set [2].
The matching figures for `Cc1nc2ccccc2c(=O)n1-c1ccc(OC2CCN(C3CCCC3)CC2)cc1`: 3.2 nM and over 10000 nM.
The matching figures for `Cc1nc2ccc(Cl)cc2c(=O)n1-c1ccc(OC2CCN(C3CCC3)CC2)cc1`: 1.5 nM and 5400 nM.
With `Cc1nc2ccccc2c(=O)n1-c1ccc(O[C@H]2CC[C@@H](N3CCCC3)CC2)cc1`, the IC50 in [1] was determined as 10 nM.
As for `COc1ccc2c(=O)n(-c3ccc(OC4CCN(C5CCC5)CC4)cc3)c(C)nc2c1`, the results for the IC50 in [1] and in data set [2] were 1.8 nM and over 10000 nM, respectively.
The matching figures for `Cc1nc2ccncc2c(=O)n1-c1ccc(OC2CCN(C3CCC3)CC2)cc1`: 2 nM and over 10000 nM.
As for `Cc1nc2cccc(Cl)c2c(=O)n1-c1ccc(OC2CCN(C3CCC3)CC2)cc1`, the half-maximal inhibitory concentration (IC50) in data set [1] is 0.34 nM; in data set [2] it was over 10000 nM.
The matching figures for `COc1cccc2nc(C)n(-c3ccc(OC4CCN(C5CCC5)CC4)cc3)c(=O)c12`: 1.2 nM and over 10000 nM.
For the molecule `CNC(=O)c1ccc(Oc2ccc3c(c2)CCN(C2CCC2)CC3)nc1` [GSK189254], in data set [1], the IC50 was determined as 0.55 nM.
Take `Cc1nc2c(F)cccc2c(=O)n1-c1ccc(OC2CCN(C3CCC3)CC2)cc1`: the IC50 in data set [1] stood at 0.84 nM.
As to `CCCCN1CCC(Oc2ccc(-n3c(C)nc4ccccc4c3=O)cc2)CC1`, in [1], the IC50 worked out at 91 nM.
Same read-out and setting: then `Cc1nc2ccccc2c(=O)n1-c1ccc(OC2CCN(C3CCC3)C2)cc1` (centres undefined), with 103 nM.
For the molecule `COc1cccc2c(=O)n(-c3ccc(OC4CCN(C5CCC5)CC4)cc3)c(C)nc12`, the values for the IC50 in data set [1] and in data set [2] were 4.2 nM and over 10000 nM, respectively.
Regarding `Cc1nc2ccccc2c(=O)n1-c1ccc(OC2CCN(C(C)C)CC2)cc1`, the IC50 in data set [1] came out at 14 nM.
Still for that read-out and setting: as for `CCCN1CCC(Oc2ccc(-n3c(C)nc4ccccc4c3=O)cc2)CC1`, the figure is 60 nM.
